This is an account of results in ChEMBL document CHEMBL4251566 (Eur J Med Chem, 2018).

Series [1] concerns the target T1, Tyrosine-protein kinase BTK (Homo sapiens, UniProt Q06187). As to the kind of experiment: Inhibition of recombinant full-length N-terminal His-tagged human BTK expressed in baculovirus infected Sf9 insect cells using Poly(4:1 Glu,Tyr) peptide substrate incubated for 60 mins by ADP-Glo luminescence assay. (In general: In ADP-Glo the light output rises with the ADP produced.)

The subject of series [2] is Raji. Put plainly: Antiproliferative activity against human Raji cells after 72 hrs by CCK-8 assay. Format: functional, cell-based. An outline of the steps: (§1)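 CCK-8 viability assay. Cells were seeded at 3000/well in RPMI-1640 with 10% FBS at 37 °C, 5% CO2, for 4 h before treatment. Exposure was 72 h at five concentrations (1.25, 5, 10, 20, 40 µM), each in five replicates. Absorbance was read at 450 nm. IC50 came from dose-response curves, as the mean of at least three separate experiments.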
In general terms: Formazan colour is commonly taken as a measure of viable cells.

Series [3] concerns NAMALVA. As to the kind of experiment: Antiproliferative activity against human NAMALWA cells after 72 hrs by CCK-8 assay. The class given is functional, cell-based. Summed up: as §1
Series [4] concerns PBMC. As to the kind of experiment: Cytotoxicity against human PBMCs assessed as induction of morphological changes at <10 uM after 24 hrs by AO/PI staining-based phase contrast microscopy. Format: cell-based.
Series [5] deals with Ramos. Put plainly: Induction of apoptosis in human Ramos cells assessed as necrotic cells at 10 uM after 72 hrs by Annexin V-FITC/propidium iodide staining based flow cytometry (reference value: 0.7%). The class given is functional. For orientation: A flow cytometer gives signals particle by particle.
Series [6] relates to Ramos. Put plainly: Induction of apoptosis in human Ramos cells assessed as necrotic cells at 5 uM after 72 hrs by Annexin V-FITC/propidium iodide staining based flow cytometry (reference value: 0.7%). Format: functional.
For series [7], the system named is Ramos. Put plainly: Induction of apoptosis in human Ramos cells assessed as late apoptotic cells at 5 uM after 72 hrs by Annexin V-FITC/propidium iodide staining based flow cytometry (reference value: 0.5%). Format: functional.
Series [8] relates to Ramos. As to the kind of experiment: Induction of apoptosis in human Ramos cells assessed as necrotic cells at 20 uM after 72 hrs by Annexin V-FITC/propidium iodide staining based flow cytometry (reference value: 0.7%). The class given is functional.
The test system of series [9] is Ramos. As to the kind of experiment: Induction of apoptosis in human Ramos cells assessed as late apoptotic cells at 20 uM after 72 hrs by Annexin V-FITC/propidium iodide staining based flow cytometry (reference value: 0.5%). The class given is functional.
The target of series [10] is T1, Tyrosine-protein kinase BTK. Put plainly: Inhibition of BTK phosphorylation in human NAMALWA cells after 48 hrs by immunoblot analysis. Format: cell-based. Summed up: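 Namalwa cells were treated with 1, 5 or 10 µM for 48 h. Lysates were cleared at 14,000 g for 15 min at 4 °C, and 50 µg of protein was run on 8–12% SDS-PAGE and transferred to PVDF. Membranes were blocked in 5% milk for 2 h and incubated with primary antibody overnight at 4 °C. Detection was by ECL, with band IOD normalized to β-actin.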

Series [11] deals with Mus musculus. As to the kind of experiment: Toxicity in CB17/SCID mouse xenografted with Ramos cells assessed as change in body weight at 60 mg/kg, po qd for 14 days. Format: organism-based. Conditions: in vivo, 336 h. An outline of the steps: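 Female CB17/SCID mice, 5–6 weeks old and 20–25 g, received 3×10⁶ Ramos cells in 0.1 mL PBS subcutaneously in the right axilla. From day 3 after implantation, dosing was oral at 30 or 60 mg/kg for 14 days; vehicle controls got oral 25% PEG-400. Tumor volume was A×B²/2 from caliper diameters. Tumor weight was taken at sacrifice, and body weight was tracked. n = 5.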

The subject of series [12] is Ramos. As to the kind of experiment: Induction of apoptosis in human Ramos cells assessed as total apoptosis rate at 5 uM after 72 hrs by Annexin V-FITC/propidium iodide staining based flow cytometry relative to control.
Series [13] deals with Ramos. Put plainly: Induction of apoptosis in human Ramos cells assessed as total apoptosis rate at 10 uM after 72 hrs by Annexin V-FITC/propidium iodide staining based flow cytometry relative to control.

T1 sequence (Q06187 whole entry): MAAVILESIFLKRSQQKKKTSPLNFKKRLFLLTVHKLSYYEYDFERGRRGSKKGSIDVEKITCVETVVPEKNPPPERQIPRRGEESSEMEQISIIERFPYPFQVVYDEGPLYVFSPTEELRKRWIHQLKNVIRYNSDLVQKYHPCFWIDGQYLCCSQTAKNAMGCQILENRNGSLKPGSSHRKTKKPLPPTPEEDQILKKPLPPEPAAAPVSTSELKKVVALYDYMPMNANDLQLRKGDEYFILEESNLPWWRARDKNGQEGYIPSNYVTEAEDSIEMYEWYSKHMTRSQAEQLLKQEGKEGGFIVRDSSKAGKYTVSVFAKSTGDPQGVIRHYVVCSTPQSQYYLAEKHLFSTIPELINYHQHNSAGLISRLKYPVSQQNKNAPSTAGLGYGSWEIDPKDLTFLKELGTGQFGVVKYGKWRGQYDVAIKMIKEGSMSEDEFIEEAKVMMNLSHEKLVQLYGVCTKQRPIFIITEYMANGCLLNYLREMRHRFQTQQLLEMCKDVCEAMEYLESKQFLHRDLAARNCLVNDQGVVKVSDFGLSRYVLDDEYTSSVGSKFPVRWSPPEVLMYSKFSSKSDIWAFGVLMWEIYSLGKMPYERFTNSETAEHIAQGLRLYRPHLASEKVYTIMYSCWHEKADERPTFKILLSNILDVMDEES

Turning to `C=CC(=O)Nc1cccc(Nc2nc(Nc3ccc(OCC(=O)N4CCOCC4)c(Cl)c3)ncc2Cl)c1`, the IC50 (in general, the point on the concentration scale where inhibition reaches its midpoint) in [1] is 0.0008 µM; in series [2], 8.89 µM; in series [3] it was 6.45 µM. Besides, the Activity entry in series [4] is given as “Non-Toxic”; in series [5], 1.1%; in series [6], 0.9%; in [7] it was 7%; in series [8] it was 0.4%; in series [9], 14.4%. Further, the Activity entry in [11] was “<= 5%”; in series [12], 61.8%; in [13], 69.9%. Further, in series [10], the inhibition entry is “Dose-dependent effect”.

In the case of `C=CC(=O)Nc1cccc(Nc2nc(Nc3ccc(OCCCN4CCOCC4)cc3)ncc2Cl)c1`, the IC50 was 0.0006 µM in series [1], 9.32 µM in series [2] and 8.23 µM in series [3]. Moreover, the Activity entry is recorded as “Non-Toxic” in [4]; 2.7% in series [5]; 6.6% in series [6]; 8.2% in [7]; 3.5% in [8]; 18.6% in series [9]. The Activity result in series [11] is reported as “<= 5%”; in [12], 59%; in series [13], 77.2%. In addition, in series [10], the inhibition result is “Dose-dependent effect”.
